According to the EternaBench riboswitch data:

Test system: MS2 coat protein
Test: apparent Kd, MS2 coat protein; higher = weaker binding; RNA-MaP array; FMN 200 µM where present
Outline: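 On Illumina sequencing-chip clusters, designs were transcribed by stalled E. coli RNA polymerase and titrated with SNAP-549-labelled MS2 coat protein (0.7 or 1.5 nM, doubling to 3 µM), without and then with constant ligand, in 100 mM Tris-HCl pH 7.5, 80 mM KCl, 4 mM MgCl2, BSA, DTT, yeast tRNA and Tween-20. Apparent Kd is the median of filtered per-cluster curve fits to green signal normalised to red-channel RNA signal and control-cluster median Fmax.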

[1] = designed as: OFF switch for flavin mononucleotide, no ligand
[2] = ligand present: flavin mononucleotide, designed as: OFF switch for flavin mononucleotide
[3] = designed as: ON switch for flavin mononucleotide, no ligand
[4] = ligand present: flavin mononucleotide, designed as: ON switch for flavin mononucleotide

UGUGCGUAUGUGAGGAUAUGCUGGUCCUUGGAUCAGCAGAAGGCACAUGAGGAUCACCCAUGUGGUGUCGUACU
apparent Kd [1]: 296 nM | apparent Kd [2]: 25.7 nM

UGUGCGUUGAUCUUCGAUCGGUGUACAUGAGGAUCACCCAUGUAGGAUAUUCAAAGACGCAGAUAGGAGAAGGACAUCGGUUUU
apparent Kd [1]: 18 nM | apparent Kd [2]: 19.8 nM

UGUGUCCGUAGAGGAUAUCCGGGCGUUCGGCUAGGAGAAGGCUGCGACACAUGAGGAUCACCCAUGUAGGUUGUGUCUCUCUAC
apparent Kd [1]: 51.6 nM | apparent Kd [2]: 275 nM

UGUUGUAUUACAGGAUAUCUAGUAUUUUUAUUCAGAGAAGGGUAUUCACAUGAGGAUCACCCAUGUAUAUACGAGGAAGUUGUG
apparent Kd [3]: 45.2 nM | apparent Kd [4]: 46.2 nM

UGUUGUAUUACAGGAUAUCUAUGAUUUUUAUUAAGAGAAGGGUAUUCACAUGAGGAUCACCCAUGUAUAUACGAGGAAGUUGUG
apparent Kd [3]: 35.2 nM | apparent Kd [4]: 36 nM

UGUUGUAUUACAGGAUAUCUAUUAGUUUUAAUUAGAGAAGGGUAUUCACAUGAGGAUCACCCAUGUAUAUACGAGGAAGUUGUG
apparent Kd [3]: 39.1 nM | apparent Kd [4]: 42.2 nM

UGUUGUUCAGGAUAUGAUGUUUUAUACAUGAGGAUCACCCAUGUGGGUCCUGAUUUGGCGUCAGAAGGGAAUGUUG
apparent Kd [1]: 108 nM | apparent Kd [2]: 222 nM

UGUUGUUCCGCAGGAUAUGUAUUAGAUUAUAAUACAGAAGGGCGAUAACAUGAGGAUCACCCAUGUGUGGACAAUAAGGAAGAG
apparent Kd [3]: 602 nM | apparent Kd [4]: 81.2 nM

UUAAAACGUGUGAGGAUAUCGAGAGUAGCUGAUCUCGAGAAGGCACAUGAGGAUCACCCAUGUGGCCUGCACCG
apparent Kd [1]: 14.6 nM | apparent Kd [2]: 14.7 nM

UUAAAUCAUGUAGGAUAUGCAUGGCGAAGCUACGCAGAAGGACAUGAGGAUCACCCAUGUGCUAGCGUCUGGAAACAGAUGCAA
apparent Kd [1]: 56 nM | apparent Kd [2]: 269 nM

UUAAAUCAUGUAGGAUAUGCAUGGCGAAGCUACGCAGAAGGACAUGAGGAUCACCCAUGUUAUAGCUACCGAUUAAGGUGGCAA
apparent Kd [1]: 92.9 nM | apparent Kd [2]: 246 nM

UUAAAUCAUGUAGGAUAUGCAUGGCGAAGCUACGCAGAAGGACAUGAGGAUCACCCAUGUUCAAGCGUCUGAGUACAGAUGCAA
apparent Kd [1]: 20.9 nM | apparent Kd [2]: 102 nM

UUAAAUCGAAACAUGAGGAUCACCCAUGUGUUGUGAUUAAUAUAGGAUAUGUGUAUACUUUUAUGACAGAAGGAUGAUAAUACU
apparent Kd [3]: 12.3 nM | apparent Kd [4]: 10.7 nM

UUAAUCUAUACAGGAUAUCCAUACGGUGCAUACGGAGAAGGGUAACAAUCAUGAGGACAUGAGGAUCACCCAUGUUCUGACCAU
apparent Kd [3]: 7.23 nM | apparent Kd [4]: 6.35 nM

UUAAUGUGAGGAUAUCAGGUGUGCUAGCGUACUGGUACAUCUGAGAAGGCACAUGAGGAUCACCCAUGUUUCUU
apparent Kd [1]: 32.7 nM | apparent Kd [2]: 110 nM

UUAAUUAACAAGAAGGCAUACAUGAGGAUCACCCAUGUUGUACAUGGAUAAUGAGGAUAUUGCUAAUACAUGAGGAUCACCCAU
apparent Kd [1]: 36.5 nM | apparent Kd [2]: 34.3 nM

UUAAUUAACAAGAAGGCUUACAUGAGGAUCACCCAUGUUGUACAUGGAUAAAGAGGAUAUUGCUAAUAAUUAUUUUUCUUAAUU
apparent Kd [1]: 92.1 nM | apparent Kd [2]: 57.5 nM

UUACAUACAAAGUUACAUGAGGAUCACCCAUGUUUAUUGGGAAGAAGGGUAACAGUAUUACAUAUAUAGGAUAUUUCACAAUUG
apparent Kd [3]: 333 nM | apparent Kd [4]: 181 nM

UUACCUCAUGAGAAGGACAUGAGGAUCACCCAUGUAGGAUAUCGUGGGACACUGGUAUUGAAUCUUCGGAUUCAAUACCUGUGU
apparent Kd [3]: 465 nM | apparent Kd [4]: 29 nM

UUACCUUAUGAGAAGGCGAUCAUGAAACAUGAUCGAGGAUAUCAUGUAAACAUGAGGAUCACCCAUGUAUGGGUAUUAUGGUAC
apparent Kd [3]: 86.6 nM | apparent Kd [4]: 27.8 nM

UUACUACAUGAGGAUCACCCAUGUCAGGAUAUUGUCUAUACCGUGGAAGCUGUGUCGAUAAGAAGGGACUGUAU
apparent Kd [1]: 20.5 nM | apparent Kd [2]: 34.8 nM

UUACUAUUACAGAAGGUUAAAUAAUAUAUAAAUGAAGGAUAUGUGACAUGAGGAUCACCCAUGUUUCACCCACAUGAGGAUCAU
apparent Kd [1]: 8.62 nM | apparent Kd [2]: 7.41 nM

UUACUAUUGGAGAAGGCUCAAUAAUAUAUAAAGGGAGGAUAUCCAACAUGAGGAUCACCCAUGUUUCACCCAUAUGAGGAUCAC
apparent Kd [1]: 13.1 nM | apparent Kd [2]: 12.5 nM
